According to ChEMBL document CHEMBL1250496, “Novel 6,12-disubstituted chrysene as potent anticancer agent: synthesis, in vitro and in vivo study” (Eur J Med Chem, 2010):
pIC50: −log10 of the molar value.

How the values were obtained:
[1] = Cytotoxicity against human BRO cells after 72 hrs by MTT assay; format: functional, cell-based
Outline: (§1)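 Cells were exposed continuously to drug for 72 h, with dilutions made in RPMI 1640 + 10% FBS and final solvent below 0.625%. Relative growth was read by MTT, and IC50 was reported in μM.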

HT-29 = test: Cytotoxicity against human HT-29 cells after 72 hrs by MTT assay; format: functional, cell-based; outline: as §1
SK-OV-3 [2] = test: Cytotoxicity against human SKOV3 cells after 72 hrs by MTT assay; format: functional, cell-based; outline: as §1
PC-3 = test: Cytotoxicity against human PC3 cells after 72 hrs by MTT assay; format: functional, cell-based; outline: as §1
HL-60 = test: Cytotoxicity against human HL60 cells after 72 hrs by MTT assay; format: functional, cell-based; settings: HL-60, 72 h; outline: as §1
MCF7 = test: Cytotoxicity against human MCF7 cells after 72 hrs by MTT assay; format: functional, cell-based; outline: as §1
P388 = test: Cytotoxicity against mouse P388 cells after 72 hrs by MTT assay; format: functional, cell-based; outline: as §1
SK-OV-3 [3] = test: Antitumor activity against human SKOV3 xenografted in mouse assessed as reduction in tumor volume at 40 mg/kg, ip for 5 days; format: functional; set-up: scale not given: the % may be the effect or the level left; settings: route intraperitoneal
Outline: (§2)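 Female nu/nu mice, 6-10 weeks old. SKOV-3 cells were harvested at 80% confluence with viability >90% by trypan blue, washed, resuspended in PBS and given i.p. at 0.65 × 10^6 per mouse. Mice were sacrificed at 7 weeks and tumors counted and total volume measured per mouse.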

SK-OV-3 [4] = test: Antitumor activity against human SKOV3 xenografted in mouse assessed as reduction in tumor number at 40 mg/kg, ip for 5 days; format: functional; set-up: scale not given: the % may be the effect or the level left; settings: route intraperitoneal; outline: as §2
Mus musculus = test: Toxicity in mouse assessed as weight loss at 40 mg/kg, ip; format: organism-based; set-up: dose 40 mg/kg, route intraperitoneal; settings: in vivo

Compound | pIC50 ([1]; Homo sapiens, BRO, 72 h) | pIC50 (HT-29; Homo sapiens, HT-29, 72 h) | pIC50 (SK-OV-3 [2]; Homo sapiens, SK-OV-3, 72 h) | pIC50 (PC-3; Homo sapiens, PC-3, 72 h) | pIC50 (HL-60) | pIC50 (MCF7; Homo sapiens, MCF7, 72 h) | pIC50 (P388; Mus musculus, P388, 72 h) | pIC50 ([1]; bro) | pIC50 (P388; p388) | pIC50 (HT-29; ht-29) | pIC50 (SK-OV-3 [2]; sk-ov-3) | pIC50 (PC-3; pc-3) | Activity (SK-OV-3 [3]) | Activity (SK-OV-3 [4]) | Activity (Mus musculus) | pIC50 (MCF7; mcf7)
O=C(CCC(=O)N1CCCCC1)Nc1cc2c3ccccc3ccc2c2ccccc12 | < 4.00 | 4.48 | 4.68 | 4.30 | 4.73 | 4.61 |  |  |  |  |  |  |  |  |  | 
O=C(CCC(=O)N1CCCCC1)Nc1cc2c3ccccc3c(NC(=O)CCC(=O)N3CCCCC3)cc2c2ccccc12 | 4.35 | 4.39 | 4.66 | 4.61 | 4.60 | 4.68 | 4.42 |  |  |  |  |  |  |  |  | 
CN1CCN(C(=O)CCC(=O)Nc2cc3c4ccccc4c(NC(=O)CCC(=O)N4CCN(C)CC4)cc3c3ccccc23)CC1 | 4.24 | 4.18 | 4.14 | 4.81 | 4.38 | 4.12 | 4.01 |  |  |  |  |  |  |  |  | 
CN1CCN(CCCCNc2cc3c4ccccc4c(NCCCCN4CCN(C)CC4)cc3c3ccccc23)CC1 |  | 5.68 | 6.05 | 5.92 | 6.05 | 5.77 |  | 5.42 | 5.77 |  |  |  |  |  |  | 
CN1CCN(CCCCNc2cc3c4ccccc4c(NCCCCN4CCN(C)CC4)cc3c3ccccc23)CC1.Cl |  |  |  |  |  |  |  | 6.22 | 6.10 | 5.80 | 6.00 | 5.68 | 47% | 35% | 5% | 5.92
c1ccc2c(c1)ccc1c3ccccc3c(NCCCCN3CCCCC3)cc21 | 5.47 | 5.62 | 5.36 | 5.43 | 5.96 | 5.64 | 5.66 |  |  |  |  |  |  |  |  | 
CN1CCN(CCCCNc2cc3c4ccccc4ccc3c3ccccc23)CC1 | 4.86 | 4.84 | 5.08 | 5.00 | 5.28 | 5.19 | 4.71 |  |  |  |  |  |  |  |  | 
c1ccc2c(c1)c(NCCCCN1CCCCC1)cc1c3ccccc3c(NCCCCN3CCCCC3)cc21 | 5.77 | 5.92 | 5.72 | 6.10 | 6.10 | 5.85 | 5.70 |  |  |  |  |  |  |  |  | 
CN1CCN(C(=O)CCC(=O)Nc2cc3c4ccccc4ccc3c3ccccc23)CC1 | 4.38 | 5.03 | 4.95 | 4.74 | 5.02 | 5.15 | 5.22 |  |  |  |  |  |  |  |  | 
